According to PMC7347020 (Science (New York, N.Y.), 2020):
Like-named read-outs stand apart in the source and are kept apart here. Each block holds one compound with its values, some of them ahead of it.

Columns and labels:
CATΔHD [1] = assay: DSF thermal stability, CATΔHD; assay type: binding
Outline: (§1)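 Protein melting temperature was measured by differential scanning fluorimetry with and without test compound. ΔTM was taken as TM with compound minus TM without compound.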

PARP-1 W318R [2] = target: T1, PARP-1 W318R (Homo sapiens, UniProt P09874, W318R); assay: FP DNA competition, W318R mutant; assay type: binding
Outline: (§2)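 Fluorescence polarization competition used FAM-labeled SSB-DNA bound by the PARP-1 variant, challenged with unlabeled SSB-DNA, with or without test compound.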

PARP-1 [3] = target: T2, PARP-1 (Homo sapiens, UniProt P09874); assay: HXMS of WT PARP-1/SSB-DNA complex; conditions: PARP-1/SSB-DNA complex with versus without inhibitor
PARP-1 R591C [4] = target: T3, PARP-1 R591C (Homo sapiens, UniProt P09874, R591C); assay: FP DNA competition, R591C mutant; assay type: binding
Outline: as §2

PARP-1 [5] = target: T2, PARP-1; conditions: cited from earlier work
PARP-1 [6] = target: T2, PARP-1; assay: SPR dissociation kinetics of PARP-1 from SSB-DNA; assay type: binding
PARP-1 [7] = target: T2, PARP-1; assay: Classification of PARPi by allosteric effects; conditions: based on HXMS and DNA binding studies
PARP-1 [8] = target: T2, PARP-1; assay: FP DNA binding affinity of PARP-1 for SSB-DNA
WT PARP-1 = WT PARP-1 (Homo sapiens, UniProt P09874); assay: FP DNA competition; assay type: binding; conditions: WT PARP-1, with or without inhibitor
PARP-1 R591C [9] = target: T3, PARP-1 R591C; assay: HXMS of PARP-1 R591C/SSB-DNA; conditions: R591C mutant
PARP-1 D766/770A [10] = target: T4, PARP-1 D766/770A (Homo sapiens, UniProt P09874, D766A/D770A); assay: FP DNA competition, D766/770A mutant; assay type: binding
Outline: as §2

PARP-1 W318R [11] = target: T1, PARP-1 W318R; assay: HXMS of PARP-1 W318R/SSB-DNA; conditions: W318R mutant
PARP-1 D766/770A [12] = target: T4, PARP-1 D766/770A; assay: HXMS of PARP-1 D766/770A/SSB-DNA; conditions: D766/770A mutant
Outline: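 PARP-1 (2.6 μM) was mixed with SSB-DNA (5 μM) and, where applicable, inhibitor (5.2 μM). Deuterium on-exchange ran at RT in 10 mM HEPES pD 7.0, 150 mM NaCl (final 75% D2O). Samples were quenched in ice-cold buffer, frozen in liquid nitrogen, pepsin-digested, separated on C18 and analysed by electrospray MS for per-peptide deuteration.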

PARP-1 CAT = PARP-1 CAT (Homo sapiens, UniProt P09874); assay: DSF thermal stability, CAT domain; assay type: binding
Outline: as §1

[13] = test system: MMS-treated CAPAN-1 cells; conditions: cited from earlier work
CATΔHD [14] = conditions: cited from earlier work
CAPAN-1 cells = assay: Cell survival assay, CAPAN-1; assay type: cell-based; conditions: cell survival experiment
[15] = test system: parental or PARP-1−/− cells; assay: Survival assay, parental or PARP-1−/− cells; assay type: cell-based; conditions: low concentrations; parental versus PARP-1−/−
[16] = test system: SUM149PT-BRCA1mut and SUM149PT-BRCA1rev cells; assay: Cell survival assay, SUM149PT-BRCA1mut versus SUM149PT-BRCA1rev; assay type: cell-based
[17] = test system: CAL51 PARP-1−/− cells transfected with PARP-1-GFP; assay: Microirradiation assay, PARP-1-GFP residence at DNA damage sites; assay type: cell-based
[18] = test system: MMS-treated CAPAN-1 cells; assay: Chromatin fractionation assay; assay type: cell-based; conditions: 1, 10 and 25 μM, 0.01% MMS
Outline: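 Chromatin fractionation measured chromatin-bound PARP-1 in cells exposed to 0.01% MMS, with or without test compound.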

PARP-1 [19] = target: T2, PARP-1; assay: PARP-1 catalytic inhibition; assay type: biochemical; conditions: catalytic inhibitory potency; not shown
[20] = test system: ADP-ribosylation activity in cells; assay: Measurement of PAR in cells; assay type: cell-based; conditions: 0.01, 0.1, 1 and 10 μM, 0.01% MMS
Outline: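 Cells were co-treated with test compound and 0.01% MMS. Cellular poly(ADP-ribose) was detected by western blot with an anti-pan-ADP-ribose binding reagent.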

Chain of WT PARP-1 (P09874 whole entry): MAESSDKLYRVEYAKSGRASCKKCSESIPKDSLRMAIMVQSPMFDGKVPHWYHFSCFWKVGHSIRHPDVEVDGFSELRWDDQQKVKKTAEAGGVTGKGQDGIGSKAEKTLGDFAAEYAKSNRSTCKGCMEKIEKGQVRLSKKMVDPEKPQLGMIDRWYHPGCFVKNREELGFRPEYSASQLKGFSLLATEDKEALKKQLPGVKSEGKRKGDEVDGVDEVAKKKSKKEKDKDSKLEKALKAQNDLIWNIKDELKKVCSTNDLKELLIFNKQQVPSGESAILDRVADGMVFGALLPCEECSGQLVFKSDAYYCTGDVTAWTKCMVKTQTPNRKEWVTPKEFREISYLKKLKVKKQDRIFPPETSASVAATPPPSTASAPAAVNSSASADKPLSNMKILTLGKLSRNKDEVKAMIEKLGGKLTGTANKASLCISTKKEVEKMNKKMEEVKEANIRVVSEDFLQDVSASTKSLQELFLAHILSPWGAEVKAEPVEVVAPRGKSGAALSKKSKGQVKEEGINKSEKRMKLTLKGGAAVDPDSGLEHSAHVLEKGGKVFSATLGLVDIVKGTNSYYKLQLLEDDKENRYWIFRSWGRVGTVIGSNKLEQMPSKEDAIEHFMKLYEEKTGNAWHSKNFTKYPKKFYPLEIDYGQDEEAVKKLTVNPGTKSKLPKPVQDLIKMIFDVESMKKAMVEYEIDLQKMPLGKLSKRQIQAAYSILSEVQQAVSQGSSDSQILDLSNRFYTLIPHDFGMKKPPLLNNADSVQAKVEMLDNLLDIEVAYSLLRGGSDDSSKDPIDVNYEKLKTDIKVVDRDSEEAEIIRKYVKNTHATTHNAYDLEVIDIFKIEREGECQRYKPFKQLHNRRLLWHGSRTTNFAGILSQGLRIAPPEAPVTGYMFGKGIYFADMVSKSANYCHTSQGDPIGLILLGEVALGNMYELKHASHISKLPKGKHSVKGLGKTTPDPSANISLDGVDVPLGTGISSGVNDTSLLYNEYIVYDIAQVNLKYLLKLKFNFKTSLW
T2 sequence (P09874 whole entry): as above
T4 sequence (P09874 whole entry D766A/D770A): as the sequence (P09874 whole entry) above, with D766A, D770A counted along it
T3 sequence (P09874 whole entry R591C): as the sequence (P09874 whole entry) above, with R591C counted along it
T1 sequence (P09874 whole entry W318R): as the sequence (P09874 whole entry) above, with W318R counted along it
Chain of PARP-1 CAT (P09874 661-1014 limits assumed): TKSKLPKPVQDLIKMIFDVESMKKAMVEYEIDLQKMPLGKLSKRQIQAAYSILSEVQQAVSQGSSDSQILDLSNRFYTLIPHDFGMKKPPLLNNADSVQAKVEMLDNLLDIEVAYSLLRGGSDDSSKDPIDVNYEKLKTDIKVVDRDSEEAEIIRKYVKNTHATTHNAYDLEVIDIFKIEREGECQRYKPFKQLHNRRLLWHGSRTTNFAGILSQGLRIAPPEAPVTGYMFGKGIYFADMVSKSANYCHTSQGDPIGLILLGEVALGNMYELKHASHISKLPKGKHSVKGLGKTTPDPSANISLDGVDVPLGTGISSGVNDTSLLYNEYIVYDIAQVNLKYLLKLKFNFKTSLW

SMILES: Nc1ncnc2c1ncn2[C@@H]1O[C@H](C(=O)N2CCN(CC(=O)Nc3cccc4c3CNC4=O)CC2)[C@@H](O)[C@H]1O [EB-47]
binding to CATΔHD (CATΔHD [1]): bound | PARP-1 retention on SSB-DNA (PARP-1 W318R [2]): unaffected | allosteric effect on PARP-1 (HX changes) (PARP-1 [3]): highly localized destabilization of the helical domain (HD) | PARP-1 retention on SSB-DNA (PARP-1 R591C [4]): unaffected | affinity for PARP-1 (PARP-1 [5]): nM range | influence on dissociation (kd) of PARP-1 from a DNA break (in words) (PARP-1 [6]): markedly slowed release from DNA | PARPi type by allosteric effect (PARP-1 [7]): Type I | influence on PARP-1 SSB DNA binding affinity (in words) (PARP-1 [8]): large increase in SSB DNA binding affinity | PARP-1 retention on SSB-DNA (WT PARP-1): increased the retention of WT PARP-1 on DNA | allosteric effect on PARP-1 (HX changes) (PARP-1 R591C [9]): destabilization of the αB and αF helices of the HD | PARP-1 release from / retention on a DNA break (PARP-1 D766/770A [10]): insensitive | allosteric effect on PARP-1 (HX changes) (PARP-1 W318R [11]): destabilization of the αB and αF helices of the HD | allosteric effect on PARP-1 (HX changes) (PARP-1 D766/770A [12]): no longer influenced PARP-1 allostery | binding to PARP-1 CAT (PARP-1 CAT): bound

SMILES: NC(=O)c1cccc([C@@H]2O[C@H](COP(=O)(O)OP(=O)(O)OC[C@H]3O[C@@H](n4cnc5c(N)ncnc54)[C@H](O)[C@@H]3O)[C@@H](O)[C@H]2O)c1 [BAD, benzamide adenine dinucleotide]
PARPi type by allosteric effect (PARP-1 [7]): Type I | binding to CAT versus CATΔHD (CATΔHD [14]): only bind to CATΔHD

SMILES: NC(=O)c1ccc[n+]([C@@H]2O[C@H](COP(=O)([O-])OP(=O)(O)OC[C@H]3O[C@@H](n4cnc5c(N)ncnc54)[C@H](O)[C@@H]3O)[C@@H](O)[C@H]2O)c1 [NAD^+]
binding to CAT versus CATΔHD (CATΔHD [14]): only bind to CATΔHD

SMILES: Cn1ncnc1[C@H]1c2n[nH]c(=O)c3cc(F)cc(c23)N[C@@H]1c1ccc(F)cc1 [talazoparib]
PARP-1 trapping in cells [13]: most efficient trapper of the clinical inhibitors

SMILES: COC(=O)c1cnc(N2CCN(C(=O)c3ccc(-c4nc5c(C(N)=O)cccc5[nH]4)cc3)CC2)nc1 [UKTT15]
killing of CAPAN-1 cells (CAPAN-1 cells): more efficient than veliparib | allosteric effect on PARP-1 (HX changes) (PARP-1 [3]): profound changes to the HX behavior of PARP-1 | PARP-1 dependence of cell killing [15]: required PARP-1 expression | BRCA selectivity of cell killing [16]: killing of the SUM149-BRCA1mut cells at a lower concentration compared to the SUM149PT-BRCA1rev cells | PARP-1-GFP residence time at sites of UV laser-induced damage [17]: increase in the PARP-1-GFP residence time | PARP-1 trapping on DNA in cells [18]: increased ability to trap PARP-1 on DNA | PARPi type by allosteric effect (PARP-1 [7]): Type I | increase in PARP-1 affinity for DNA relative to no inhibitor (PARP-1 [8]; WT PARP-1): 3.5 fold | PARP-1 retention on SSB-DNA (WT PARP-1): strong PARP-1 retention on a DNA break | PARP-1 release from / retention on a DNA break (PARP-1 D766/770A [10]): still retained on DNA | IC50 (PARP-1 [19]): 2.6 nM | inhibition of ADP-ribosylation activity in cells (PAR levels) [20]: not better than veliparib

Second part, led by results:

allosteric effect on PARP-1 (HX changes) (PARP-1 [3]): stronger allosteric effects to the HD | influence on dissociation (kd) of PARP-1 from a DNA break (in words) (PARP-1 [6]): slightly accelerated release | PARPi type by allosteric effect (PARP-1 [7]): Type III | decrease in PARP-1 SSB DNA binding affinity (PARP-1 [8]): 3–5 fold | PARP-1 retention on SSB-DNA (WT PARP-1): not significant
SMILES: C[C@]1(c2nc3c(C(N)=O)cccc3[nH]2)CCCN1 [veliparib]
PARP-1 trapping in cells ([13]; chromatin fractionation): poor PARP-1 trapper

allosteric effect on PARP-1 (HX changes) (PARP-1 [3]): stronger allosteric effects to the HD | influence on dissociation (kd) of PARP-1 from a DNA break (in words) (PARP-1 [6]): slightly accelerated release | PARPi type by allosteric effect (PARP-1 [7]): Type III | decrease in PARP-1 SSB DNA binding affinity (PARP-1 [8]): 3–5 fold
SMILES: NC(=O)c1cccc2cn(-c3ccc([C@@H]4CCCNC4)cc3)nc12 [niraparib]

allosteric effect on PARP-1 (HX changes) (PARP-1 [3]): stronger allosteric effects to the HD | influence on dissociation (kd) of PARP-1 from a DNA break (in words) (PARP-1 [6]): slightly accelerated release | PARPi type by allosteric effect (PARP-1 [7]): Type III | decrease in PARP-1 SSB DNA binding affinity (PARP-1 [8]): 3–5 fold
SMILES: CNCc1ccc(-c2[nH]c3cc(F)cc4c3c2CCNC4=O)cc1 [rucaparib]
